Most compounds without a hit are left out; they make up all but 12% or so of the library.
ROMK primary = modulators of human ROMK potassium channel | B-score at 10 µM | Tet-inducible ROMK, thallium flux fluorescence; actives lie on both sides | P48048 | AID 1918 | hit rate 2% among 130,000;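 active = signal ratio slope over the read window, or its plate-corrected B-score, at least 3 SD from the plate mean, either direction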;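 note: B-score of the F/F0 ratio slope over 7 to 12 s after thallium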
Lmaj promast = Leishmania major promastigote growth inhibition; inhibition, % at 10 µM; Leishmania major promastigotes, resazurin fluorescence viability; AID 1063; hit rate 9% among 200,000; in the data active = inhibition above about 50%;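 note: promastigotes grown with compound for 44 hours at 28 °C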
KCC2 mod = KCC2 (human) Cl- transport modulation; KCC2 cells, thallium flux FluoZin-2 fluorescence; AID 1456; hit rate 2.2% among 190,000; Q9H2X9; B-score of Tl+ flux slope (higher = more flux/activation; lower = inhibition) at 10 µM;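 active = thallium flux slope and its plate-corrected score both differing from the plate sample mean at a set confidence after two filtering rounds, in either direction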;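 note: slope of fluorescence scaled to starting intensity during 10 to 20 s after thallium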
Target sequence (Q9H2X9 whole entry, looked up): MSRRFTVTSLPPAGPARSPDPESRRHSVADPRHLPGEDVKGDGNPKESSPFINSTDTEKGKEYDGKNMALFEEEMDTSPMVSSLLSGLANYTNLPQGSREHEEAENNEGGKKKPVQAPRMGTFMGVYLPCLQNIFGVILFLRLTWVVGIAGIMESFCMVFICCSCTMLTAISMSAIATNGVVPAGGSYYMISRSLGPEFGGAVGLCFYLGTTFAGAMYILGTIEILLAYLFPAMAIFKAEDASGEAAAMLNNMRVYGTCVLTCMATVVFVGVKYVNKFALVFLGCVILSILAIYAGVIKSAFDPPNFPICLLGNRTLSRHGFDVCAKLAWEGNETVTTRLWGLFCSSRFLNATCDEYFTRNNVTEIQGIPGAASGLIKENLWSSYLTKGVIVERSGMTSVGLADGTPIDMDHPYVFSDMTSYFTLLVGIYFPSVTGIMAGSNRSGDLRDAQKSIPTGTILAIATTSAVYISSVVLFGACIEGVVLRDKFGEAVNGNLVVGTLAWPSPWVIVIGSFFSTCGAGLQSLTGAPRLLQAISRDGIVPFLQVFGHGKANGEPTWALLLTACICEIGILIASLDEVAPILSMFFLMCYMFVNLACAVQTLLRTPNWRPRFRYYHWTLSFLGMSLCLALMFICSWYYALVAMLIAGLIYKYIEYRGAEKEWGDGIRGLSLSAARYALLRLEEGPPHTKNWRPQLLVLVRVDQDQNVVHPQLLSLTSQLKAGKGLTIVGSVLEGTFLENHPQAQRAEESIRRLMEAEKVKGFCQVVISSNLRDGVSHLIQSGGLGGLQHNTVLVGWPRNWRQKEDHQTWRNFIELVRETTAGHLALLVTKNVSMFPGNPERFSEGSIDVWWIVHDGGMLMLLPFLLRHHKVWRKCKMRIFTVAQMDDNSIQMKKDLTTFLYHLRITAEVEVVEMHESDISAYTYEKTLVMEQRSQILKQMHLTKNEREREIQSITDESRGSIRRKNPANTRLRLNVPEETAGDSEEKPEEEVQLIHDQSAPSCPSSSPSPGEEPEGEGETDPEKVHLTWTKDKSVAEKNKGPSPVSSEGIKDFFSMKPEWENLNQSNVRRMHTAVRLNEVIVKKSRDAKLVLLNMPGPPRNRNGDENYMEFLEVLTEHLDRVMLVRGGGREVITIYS
Diaphorase act = counter-screen for diaphorase-based assays: diaphorase activators and chemical reducers; Diaphorase/resazurin coupled assay, resorufin fluorescence, 16 min; stronger effect = higher value; 1 = vehicle wells, 0 = NADH-free wells; activation factor at 20 µM; hit rate 0.005% among 190,000; AID 1229;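 active = diaphorase activity raised at least twofold by the compound at 20 µM; inactive = activation factor below 2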
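Assay system: bacterial diaphorase enzyme (C. kluyveri) / Input: enzyme 0.07 U/mL final / Medium: 50 mM HEPES pH 7.4 with 4.542 mM MgCl2, 0.005% Tween 20 / Doses: single compound dose of 20 µM, 1% DMSO final / Incubation: 16 min enzyme reaction, ambient temperature / Signal: fluorescence, excitation 544 nm and emission 590 nm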
WT yeast gro inh = growth inhibition of WT yeast, mitochondrial fusion screen | mitochondrial fusion phenotypic screen, WT strain | inhibition, % at 10 µM | hit rate 2.1% among 190,000 | AID 1362; in the data active = inhibition above about 58%; tested in S. cerevisiae
Diaphorase inh = counter-screen for diaphorase-based assays: diaphorase inhibitors and chemical oxidizers | diaphorase resazurin-to-resorufin fluorescence, NADH, 16 min; bacterial (C. kluyveri) enzyme, not human | inhibition, % at 20 µM | hit rate 0.69% among 190,000 | AID 1217;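 active = primary screen inhibition at 20 µM above a set limit, cut at about 50% in these data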;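 note: plate controls were DMSO with full reaction for no effect and wells lacking NADH for full effect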
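System: Bacterial diaphorase enzyme (C. kluyveri) | Incubation: 16-min room-temperature incubation before reading | Benchmarks: No-NADH positive control and DMSO neutral control | Measured by: Resorufin fluorescence 544/590 nm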
* hit, by the source's call; i = inactive; . = no result shown.

SMILES	ROMK primary	Lmaj promast	KCC2 mod	Diaphorase act	WT yeast gro inh	Diaphorase inh
Cc1cccc(C(=O)OCC(=O)NCCCc2ccccc2)c1	-0.669	-3.2	-3.45	0.8	-0.1	17.0
CC(C)Cn1c(N)c(C(=O)COC(=O)c2ccc(O)cc2)c(=O)n(C)c1=O	1.06	-1.8	0.184	1.1	-5.5	-7.5
CCN(CC)S(=O)(=O)c1cc(NC(=O)C(C)N2CCN(Cc3ccc4c(c3)OCO4)CC2)ccc1C (centres undefined)	-0.792	88.3*	0.726	0.9	-1.1	13.9
CCc1ccc(/C=C/C(=O)c2c(C)cc(C)[nH]c2=O)cc1	.	58.8*	.	0.8	-14.2	24.9
COc1ccccc1C(=O)N/N=C/c1cnc2ccccc2n1	0.96	-2.0	-1.53	0.9	-6.4	6.8
O=c1c2c(nc3c(-c4ccccc4)c[nH]n13)CCC2	.	-5.5	0.769	0.7	25.6	25.8
CN(C)CC(C(=O)c1ccccc1)c1ccccc1 (centres undefined)	.	100.2*	1.02	0.9	77.1*	9.3
Cc1oc(C)c2c(=O)ccc3c(c12)OC(N)=C(C#N)C3c1ccccc1Cl (centres undefined)	0.349	10.8	-0.209	0.8	-9.8	20.6
C=CCn1c(N)c(C(=O)OCCC)c2nc3ccccc3nc21	-0.889	99.6*	-1.57	0.8	7.7	24.5
O=c1c2ccccc2c(C=NC2CCS(=O)(=O)C2)c(O)n1-c1ccccc1 (centres undefined)	-0.0175	-2.6	-0.96	0.9	10.3	14.8
CCn1cc(C(=O)NC2CCC(C)CC2)c(=O)c2cc(S(=O)(=O)N3CCCCC3)ccc21 (centres undefined)	.	76.1*	-0.476	0.9	7.0	13.3
COc1ccccc1N1C(=O)CSC1=NC(=O)c1ccccc1	.	.	-0.253	.	.	.
Cc1nc2ccc(Cl)cc2nc(C)/c1=N\O	.	7.7	0.094	0.4	3.8	58.2*
Cc1ccc(NC(=O)c2cccc(OCc3c(C)noc3C)c2)cc1	-1.1	82.7*	-1.65	1	-5.9	1.6
Cc1cccc(N2CCN(C(=O)c3ccc(Cl)c(S(=O)(=O)N4CCc5ccccc5C4)c3)CC2)c1C	.	99.3*	0.288	0.9	6.9	14.6
CN(c1ccccc1)S(=O)(=O)c1cccc(NC(=O)CSc2nncs2)c1	.	72.1*	1.19	0.7	0.3	27.3
COc1cc(S(=O)(=O)N2CCC(c3nc4ccccc4s3)CC2)ccc1S(=O)(=O)NC1CCCC1	-0.316	-4.9	-0.442	0.9	-1.6	14.7
Nc1nnc(CC(=O)Nc2ccccc2)s1	-0.457	.	-0.555	.	.	.
CC(=O)C1=C(C)NC(SCC(=O)c2ccc(Cl)c(Cl)c2)=C(C#N)C1c1ccco1 (centres undefined)	-1.56	77.8*	.	0.6	.	35.7
NC(=O)C1=C[C@@H](c2csc3ccccc23)C[C@@H](OCCCCO)O1	.	5.1	-0.0174	0.6	5.5	37.1
Cc1ccc(SCCOCCN2CCc3ccccc3C2)cc1	.	92.2*	0.0651	0.8	44.4	15.5
CCc1ccc(OCC2c3cc(OC)c(OC)cc3CCN2C(=S)NC)cc1 (centres undefined)	0.391	32.7	-0.00511	0.7	74.9*	26.7
CCN1C(=O)CC(N2CCN(c3ccc(C(=O)c4ccncc4)cc3)CC2)C1=O (centres undefined)	0.694	73.0*	.	1.1	0.4	-8.0
CCOc1ccc(NCc2nnc(SCC(=O)Nc3nc(-c4ccccc4)cs3)n2-c2ccccc2)cc1	0.00638	94.8*	0.525	0.9	5.7	8.3
Cc1nn(C)c(Cl)c1CN1CCCC(CO)(Cc2cccc(Cl)c2)C1 (centres undefined)	-0.453	86.4*	-0.298	1.1	.	-8.4
SMILES	ROMK primary	Lmaj promast	KCC2 mod	Diaphorase act	WT yeast gro inh	Diaphorase inh
Cc1ccc(S(C)(=O)=O)cc1S(=O)(=O)Nc1ccccc1	1.48	50.0*	-2.03	1	-5.7	4.3
CN(CC(=O)NC1CCCCCC1)S(=O)(=O)c1ccc2c(c1)n(C)c(=O)c(=O)n2C	.	-8.5	.	0.7	-6.4	26.1
FC(F)(F)c1cccc(-c2nc3nc(Cl)c(Cl)nc3[nH]2)c1	.	.	-2.15	.	.	.
O=C(CSc1nnc(COc2ccccc2F)n1-c1ccccc1)NC1CCS(=O)(=O)C1 (centres undefined)	0.876	69.9*	0.88	1	-4.2	2.2
CC1=C(C(=O)NCc2ccccc2)C(c2cccs2)NC(=S)N1 (centres undefined)	-1.41	-0.2	-0.616	0.8	3.6	19.9
Cc1ccc(NC(=O)NCC2CCN(Cc3cccc(Cl)c3)CC2)cc1Cl	-2.33	87.1*	-0.0485	1	81.7*	0.9
O=C(CSCC(=O)Nc1ccccc1)N/N=C/c1c(O)ccc2ccccc12	.	99.6*	-0.0609	0.9	1.6	8.9
Cc1nn(-c2cc(C)c3ccccc3n2)c2c1C1C(C2)C1(C)C (centres undefined)	0.382	9.7	1.06	0.7	63.5*	25.2
COc1cccc(NC(=S)NCCc2ccccn2)c1	-0.257	-2.5	0.0494	0.9	0.1	8.5
CCCN1C(=O)/C(=C/c2ccc(N3CCCC3)c(C)c2)NC1=S	.	42.5	i	1	69.4*	3.7
COCCCn1c2nc3ccccc3nc2c2c(=O)n(Cc3ccc(Cl)cc3)cnc21	-1.19	-0.6	0.652	0.9	.	5.0
CC(=O)Nc1ccc(C(=O)N(C)C(C(=O)Nc2ccccc2)c2ccccn2)cc1 (centres undefined)	0.476	-3.4	-0.248	0.9	-1.2	11.7
COc1ccc(/C=C/C(=O)c2ccc(Cl)s2)cc1O	.	91.6*	0.0752	0.5	-3.6	48.9
O=C(NNC(=O)c1cc(-c2ccccc2)n(-c2ccccc2)n1)c1cccc([N+](=O)[O-])c1	.	1.5	14.6*	0.9	39.2	8.4
O=C(Cc1ccccc1)NNC(=O)Cc1ccccc1	0.233	-1.3	0.23	1	-15.8	-2.1
CNCc1sccc1C	-1.08	-2.8	1.23	1.1	8.9	-14.4
CCOC(=O)C1CN(S(C)(=O)=O)c2cc(CC(=O)OC)ccc2O1 (centres undefined)	-0.137	1.6	0.0663	1.1	-11.1	-10.6
Cc1cccc(NC(=O)c2ccc(N3CCCCC3)c([N+](=O)[O-])c2)n1	-0.365	11.9	.	0.9	78.1*	7.7
CC1(C(=O)Oc2ccccc2)Cc2ccccc2C(=O)O1 (centres undefined)	-0.00419	4.3	-1.39	1.2	-10.4	-23.5
N#Cc1ccccc1Cn1cc(/C=C/[N+](=O)[O-])c2ccccc21	-2.28	87.1*	0.285	0.8	75.0	19.3
O=C(CSc1ncnc2c1cnn2-c1ccc(Cl)cc1)NCc1ccc2c(c1)OCO2	.	52.1*	20.8*	1.1	-5.0	-6.0
